Data: ChEMBL document CHEMBL2401732, “Evaluation of adenine as scaffold for the development of novel P2X3 receptor antagonists” (Eur J Med Chem, 2013)
Substitutions are numbered along the chain they refer to. Calls of active or inactive are those of the source. The calls are words filed in the database; no cut-off is given here.

Tests used:
[1] = biological target: T1, P2X purinoceptor 3 (Rattus norvegicus) (UniProt P49654); assay: Antagonist activity at rat recombinant P2X3 receptor expressed in HEK293T cells assessed as desensitization of alpha,beta-methyleneATP-induced current at 100 uM after 20 secs by patch clamp technique; assay type: cell-based; details: HEK-293T
T1 sequence (whole entry): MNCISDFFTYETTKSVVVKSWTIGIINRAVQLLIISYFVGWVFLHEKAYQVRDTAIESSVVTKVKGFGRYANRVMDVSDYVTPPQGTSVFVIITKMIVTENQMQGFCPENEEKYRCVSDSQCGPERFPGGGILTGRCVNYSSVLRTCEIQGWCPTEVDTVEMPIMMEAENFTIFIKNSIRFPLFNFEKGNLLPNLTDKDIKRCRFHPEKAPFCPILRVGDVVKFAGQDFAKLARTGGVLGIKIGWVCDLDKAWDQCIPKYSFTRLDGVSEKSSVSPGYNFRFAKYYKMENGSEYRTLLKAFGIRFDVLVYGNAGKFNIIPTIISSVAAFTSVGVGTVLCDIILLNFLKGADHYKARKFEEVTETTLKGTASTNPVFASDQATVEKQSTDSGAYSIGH
How it was run: (§1)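 HEK 293T cells transiently co-transfected by calcium phosphate with pEGFP and pcDNA3-P2X3 (rat or human, 1:1), used 24 or 48 h later. GFP-positive cells whole-cell clamped at -60 mV, room temperature, CsCl pipette solution, HEPES-buffered bath pH 7.4. Control response averaged over ≥3 pulses of 100 μM α,β-meATP (2 s, 5 min apart). Compound applied 20 s before agonist. Screening at 100 μM, then 100–0.3 μM. Peak % inhibition computed; Hill fits of dose–inhibition data, n = 6–14 cells.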

[2] = biological target: T1, P2X purinoceptor 3 (Rattus norvegicus); assay: Antagonist activity at rat recombinant P2X3 receptor expressed in HEK293T cells assessed as desensitization of alpha,beta-methyleneATP-induced current at 100 uM after 20 secs by patch clamp technique relative to control; assay type: cell-based; design: scale not given: the % may be the effect or the level left; details: HEK-293T; how it was run: as §1
[3] = biological target: T1, P2X purinoceptor 3 (Rattus norvegicus); assay: Antagonist activity at rat recombinant P2X3 receptor expressed in HEK293T cells assessed as desensitization of alpha,beta-methyleneATP-induced current at 10 uM after 20 secs by patch clamp technique; assay type: cell-based; details: HEK-293T; how it was run: as §1
[4] = biological target: T1, P2X purinoceptor 3 (Rattus norvegicus); assay: Antagonist activity at rat recombinant P2X3 receptor expressed in HEK293T cells assessed as desensitization of alpha,beta-methyleneATP-induced current at 0.3 uM after 20 secs by patch clamp technique; assay type: cell-based; details: HEK-293T; how it was run: as §1
[5] = biological target: T1, P2X purinoceptor 3 (Rattus norvegicus); assay: Antagonist activity at rat recombinant P2X3 receptor expressed in HEK293T cells assessed as desensitization of alpha,beta-methyleneATP-induced current at 1 uM after 20 secs by patch clamp technique; assay type: cell-based; details: HEK-293T; how it was run: as §1
[6] = biological target: T2, P2X purinoceptor 3 (Rattus norvegicus, UniProt P49654); assay: Antagonist activity at rat recombinant P2X3 receptor expressed in HEK293T cells assessed as desensitization of alpha,beta-methyleneATP-induced current after 20 secs by patch clamp technique; assay type: cell-based, HEK-293T; how it was run: as §1
T2 sequence (P49654 whole entry): T1 sequence (whole entry)

[7] = biological target: T1, P2X purinoceptor 3 (Rattus norvegicus); assay: Antagonist activity at rat recombinant P2X3 receptor expressed in HEK293T cells assessed as desensitization of alpha,beta-methyleneATP-induced current at 100 uM after 6 mins of compound wash out by patch clamp technique; assay type: cell-based; details: HEK-293T
How it was run: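 Rat P2X3 in transfected HEK 293T cells, whole-cell clamp at -60 mV. After 20 s compound application and a 2 s pulse of 100 μM α,β-meATP, the cell was washed for 6 min. Recovery was assessed as the peak current to a repeat agonist pulse, compared with the control peak.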

[8] = biological target: T3, P2X purinoceptor 3 (Mus musculus) (UniProt Q3UR32); assay: Antagonist activity at P2X3 receptor in C57Bl/6 wild type mouse trigeminal ganglion sensory neurons assessed as desensitization of alpha,beta-methyleneATP-induced current at 1 uM after 20 secs by patch clamp technique; assay type: tissue-based
T3 sequence (whole entry): T1 sequence (whole entry) with L144R, R202K, A377T
How it was run: (§2)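 Native P2X3 in trigeminal ganglion neurons from C57Bl/6 mice (P10–14), dissociated with trypsin/collagenase/DNAse at 37 °C for 12 min and cultured 24 h. Small/medium neurons whole-cell voltage clamped at -60 mV, room temperature. Pipette KCl-based with ATP–Mg/GTP–Li, pH 7.2. Compound superfused 20 s, then 2 s pulse of 100 μM α,β-meATP. % inhibition = 100×(1−I2/I1) from peak currents.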

[9] = biological target: T3, P2X purinoceptor 3 (Mus musculus); assay: Antagonist activity at P2X3 receptor in C57Bl/6 wild type mouse trigeminal ganglion sensory neurons assessed as desensitization of alpha,beta-methyleneATP-induced current at 100 uM after 20 secs by patch clamp technique; assay type: tissue-based; how it was run: as §2
[10] = biological target: T4, P2X purinoceptor 3 (Homo sapiens) (UniProt P56373); assay: Antagonist activity at human recombinant P2X3 receptor expressed in HEK293T cells assessed as desensitization of alpha,beta-methyleneATP-induced current at 100 uM after 20 secs by patch clamp technique; assay type: cell-based; details: HEK-293T, 1 uM, in the assay text read “at 1 uM” for “at 100 uM”; how it was run: as §1
T4 sequence (whole entry): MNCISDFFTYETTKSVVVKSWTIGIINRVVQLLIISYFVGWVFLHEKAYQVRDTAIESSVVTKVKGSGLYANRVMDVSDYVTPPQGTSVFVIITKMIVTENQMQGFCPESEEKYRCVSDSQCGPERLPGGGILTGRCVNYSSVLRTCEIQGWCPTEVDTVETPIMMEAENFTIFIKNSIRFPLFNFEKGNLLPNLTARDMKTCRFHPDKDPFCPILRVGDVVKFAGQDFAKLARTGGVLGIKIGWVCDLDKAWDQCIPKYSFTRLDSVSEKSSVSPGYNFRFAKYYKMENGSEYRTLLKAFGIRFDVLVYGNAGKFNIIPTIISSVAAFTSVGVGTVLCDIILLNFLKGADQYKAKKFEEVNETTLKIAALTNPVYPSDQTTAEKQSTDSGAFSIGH

Row | SMILES | inhibition [1] [%] | inhibition [3] [%] | inhibition [4] [%] | inhibition [5] [%] | IC50 [6] [nM] | further results
1 | COc1cc(Cn2cnc3nc(N)nc(Cl)c32)c(C(C)C)cc1OC | 19 | – | – | – | – | –
2 | COc1cc(Cn2cnc3c(Cl)nc(N)nc32)c(C(C)C)cc1OC | 27 | – | – | – | – | Activity [2]: 6%
3 | COc1cc(C(C)C)c(Cn2cnc3nc(N)nc(N)c32)cc1I | – | 43 | – | – | – | –
4 | COc1cc(Cn2cnc3nc(N)nc(N)c32)c(C(C)C)cc1OC | 23 | – | – | – | – | –
5 | COc1cc(C(C)C)c(Cn2cnc3c(NC4CCCC4)nc(N)nc32)cc1I | 58 | 60 | 45 | 51 | – | –
6 | COc1cc(Cn2cnc3c(N)nc(N)nc32)c(C(C)C)cc1OC | 82 | 36 | – | 8 | 18600 | Activity [7]: inactive
7 | COc1cc(C(C)C)c(Cn2cnc3c(OC)nc(N)nc32)cc1I | 50 | – | – | – | – | –
8 | CNc1nc(N)nc2c1ncn2Cc1cc(I)c(OC)cc1C(C)C | 98 | 76 | 22 | 41 | 1740 | inhibition [8]: 37%; inhibition [9]: Active; inhibition [10]: 29%; Activity [7]: inactive
9 | CNc1nc(N)nc2c1ncn2Cc1cc(OC)c(OC)cc1C(C)C | 71 | – | – | – | – | –
10 | COc1cc(C(C)C)c(Cn2cnc3c(N)nc(N)nc32)cc1I | 93 | 78 | 23 | 35 | 2230 | –
